Calls of active or inactive are those of the source. The rule behind the calls is not given here. Bounds are passed on as bounds.

What is called Ki is a dissociation constant, usually derived from enzyme kinetics or from competition with a known ligand. Higher therefore signals a looser hold on the target. In general, ED50 refers to the midpoint of the dose-response relation.

Test [1] is filed under the species Rattus norvegicus. The test can be described thus: Log concentration to inhibit DOPA accumulation was determined in rat limbic system. It is filed as functional. The method, boiled down: (§1)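 Reserpine-pretreated (5 mg/kg sc, 18 h) male Sprague-Dawley rats, 200–300 g; compounds in saline given sc. DOPA and 5-HTP in limbic system, striatum and hemispheres measured by HPLC with electrochemical detection. Dose–response curves of 4–6 doses (n = 4) per area, fitted to variable-slope sigmoid on log data to give ED50.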

Test [2] addresses T1, 5-hydroxytryptamine receptor 1A (Rattus norvegicus, UniProt P19327).
T1 sequence (P19327 whole entry): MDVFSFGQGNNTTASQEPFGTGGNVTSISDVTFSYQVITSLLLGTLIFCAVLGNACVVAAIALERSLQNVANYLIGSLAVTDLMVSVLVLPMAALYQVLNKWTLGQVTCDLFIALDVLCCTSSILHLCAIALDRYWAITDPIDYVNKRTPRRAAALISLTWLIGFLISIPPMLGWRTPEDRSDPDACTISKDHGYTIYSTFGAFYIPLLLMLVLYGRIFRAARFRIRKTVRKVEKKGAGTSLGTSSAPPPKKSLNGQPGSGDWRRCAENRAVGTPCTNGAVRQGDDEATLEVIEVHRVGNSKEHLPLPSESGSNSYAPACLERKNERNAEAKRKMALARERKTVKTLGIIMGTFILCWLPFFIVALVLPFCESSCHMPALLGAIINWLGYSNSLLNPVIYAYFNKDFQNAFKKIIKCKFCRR
The test can be described thus: Displacement of the radioligand [3H]8-OH-DPAT from 5-hydroxytryptamine 1A receptor. The method, boiled down: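 Rat whole brain minus brain stem and cerebellum, washed membranes in 50 mM Tris pH 8.0 with 120 mM NaCl, 4 mM CaCl2, 4 mM MgCl2, 10 μM pargyline. Nonspecific with 10 μM 5-HT. IC50 by semilog linear regression, Ki via Cheng–Prusoff; 3–7 experiments, triplicates.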

For test [3], the species on record is Rattus norvegicus. The test can be described thus: The concentration yielding a half maximal decrease of the 5-HTP was determined in rat brain hemispheres. It is filed as functional.
The species named for test [4] is Rattus norvegicus. The test can be described thus: The concentration yielding a half maximal decrease of the DOPA was determined in rat brain striatum. It is filed as functional.
For test [5], the species on record is Rattus norvegicus. Description: The concentration yielding a half maximal decrease of the 5-HTP was determined in rat limbic system. It is filed as functional.
Test [6] is filed under the species Rattus norvegicus. Description: The concentration yielding a half maximal decrease of the DOPA was determined in rat limbic system. It is filed as functional.
For test [7], the species on record is Rattus norvegicus. Description: The concentration yielding a half maximal decrease of the 5-HTP was determined in rat brain striatum. It is filed as functional.
The species named for test [8] is Rattus norvegicus. Description: Log concentration to inhibit DOPA accumulation was determined in rat brain striatum. It is filed as functional. The method, boiled down: as §1
Test [9] has as its system Rattus norvegicus. Description: The concentration yielding a half maximal decrease of the DOPA was determined in rat brain hemispheres; Partial response at 50 umol/kg. It is filed as functional, organism-based. The method, boiled down: as §1
The species named for test [10] is Rattus norvegicus. Description: Log concentration to inhibit 5-HTP accumulation was determined in rat brain hemispheres. It is filed as functional. The method, boiled down:
as §1

Test [11] is filed under the species Rattus norvegicus. Description: Log concentration to inhibit 5-HTP accumulation was determined in rat limbic system. It is filed as functional. The method, boiled down: as §1
The species named for test [12] is Rattus norvegicus. The test can be described thus: Log concentration to inhibit 5-HTP accumulation was determined in rat brain striatum. It is filed as functional. The method, boiled down: as §1
For another test, the target named is D(2) dopamine receptor (Rattus norvegicus, UniProt P61169). The test can be described thus: Displacement of the radioligand [3H]spiperone from D2 receptor. The method, boiled down:
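Rat striatal membranes in 50 mM potassium phosphate buffer, incubated with 0.5 nM [3H]spiperone (3 mg tissue) 10 min at 37 °C. Nonspecific binding defined with 10 μM 6,7-ADTN. IC50 converted to Ki by Cheng–Prusoff; 3–7 experiments, each concentration in triplicate.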

Test [13] deals with Rattus norvegicus. Description: The concentration yielding a half maximal decrease of the 5-HTP was determined in rat brain striatum; inactive at 50 umol/kg. It is filed as functional, organism-based. The method, boiled down: as §1
The test system of test [14] is Rattus norvegicus. The test can be described thus: The concentration yielding a half maximal decrease of the DOPA was determined in rat limbic system; Partial response 50 umol/kg. It is filed as functional, organism-based.
Test [15] has as its system Rattus norvegicus. Description: The concentration yielding a half maximal decrease of the 5-HTP was determined in rat brain hemispheres; inactive at 50 umol/kg. It is filed as functional, organism-based. The method, boiled down:
as §1

The test system of test [16] is Rattus norvegicus. The test can be described thus: The concentration yielding a half maximal decrease of the DOPA was determined in rat brain hemispheres; inactive at 50 umol/kg. It is filed as functional, organism-based. The method, boiled down: as §1
Test [17] has as its system Rattus norvegicus. Description: The concentration yielding a half maximal decrease of the 5-HTP was determined in rat limbic system; inactive at 50 umol/kg. It is filed as functional, organism-based. The method, boiled down: as §1
The test system of test [18] is Rattus norvegicus. The test can be described thus: The concentration yielding a half maximal decrease of the DOPA was determined in rat brain striatum; Partial response 50 umol/kg. It is filed as functional, organism-based.
Test [19] relates to Rattus norvegicus. Description: Motor activity was measured by motility testing on injecting the compound subcutaneously into rats at the dose of 12.5 umol/kg. It is filed as functional. The method, boiled down:
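Rats given reserpine 5 mg/kg sc 18 h beforehand, then test compound sc in neck (n = 4). Placed singly in photocell motility meters straight after dosing; counts recorded for 30 min, gross behaviour observed throughout. Value as counts/30 min with SEM.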

Test [20] relates to Rattus norvegicus. The test can be described thus: The concentration yielding a half maximal decrease of the DOPA was determined in rat limbic system; inactive at 50 umol/kg. It is filed as functional, organism-based.
Test [21] has as its system Rattus norvegicus. Description: The concentration yielding a half maximal decrease of the DOPA was determined in rat brain striatum; inactive at 45 umol/kg. It is filed as functional, organism-based.
Test [22] relates to Rattus norvegicus. The test can be described thus: Motor activity was measured by motility testing on injecting the compound subcutaneously into rats at the dose of 0.02 umol/kg (1a) and 3.5 umol/kg (1b).
For test [23], the system named is Rattus norvegicus. The test can be described thus: The concentration yielding a half maximal decrease of the DOPA was determined in rat limbic system; inactive at 45 umol/kg. It is filed as functional, organism-based.
In test [24] the test system is Rattus norvegicus. Description: The concentration yielding a half maximal decrease of the DOPA was determined in rat brain hemispheres; inactive at 45 umol/kg. It is filed as functional, organism-based. The method, boiled down: as §1
In test [25] the test system is Rattus norvegicus. The test can be described thus: The concentration yielding a half maximal decrease of the 5-HTP was determined in rat brain hemispheres; Partial response at 50 umol/kg. It is filed as functional, organism-based. The method, boiled down:
as §1

The test system of test [26] is Rattus norvegicus. Description: The concentration yielding a half maximal decrease of the DOPA was determined in rat brain striatum; Partial response at 50 umol/kg. It is filed as functional, organism-based.
The subject of test [27] is Rattus norvegicus. Description: The concentration yielding a half maximal decrease of the DOPA was determined in rat limbic system; Partial response at 50 umol/kg. It is filed as functional, organism-based.
For test [28], the system named is Rattus norvegicus. Description: The concentration yielding a half maximal decrease of the DOPA was determined in rat brain striatum; inactive at 50 umol/kg. It is filed as functional, organism-based.
The species entered for test [29] is Rattus norvegicus. Description: The concentration yielding a half maximal decrease of the 5-HTP was determined in rat brain hemispheres. It is filed as functional. The method, boiled down:
as §1

The species named for test [30] is Rattus norvegicus. The test can be described thus: The concentration yielding a half maximal decrease of the DOPA was determined in rat brain striatum. It is filed as functional. The method, boiled down: as §1
The species entered for test [31] is Rattus norvegicus. Description: The concentration yielding a half maximal decrease of the 5-HTP was determined in rat brain striatum. It is filed as functional. The method, boiled down:
as §1

The species entered for test [32] is Rattus norvegicus. The test can be described thus: The concentration yielding a half maximal decrease of the 5-HTP was determined in rat limbic system. It is filed as functional. The method, boiled down:
as §1

The species named for test [33] is Rattus norvegicus. The test can be described thus: The concentration yielding a half maximal decrease of the DOPA was determined in rat limbic system. It is filed as functional.

D(2) dopamine receptor, sequence (P61169 whole entry): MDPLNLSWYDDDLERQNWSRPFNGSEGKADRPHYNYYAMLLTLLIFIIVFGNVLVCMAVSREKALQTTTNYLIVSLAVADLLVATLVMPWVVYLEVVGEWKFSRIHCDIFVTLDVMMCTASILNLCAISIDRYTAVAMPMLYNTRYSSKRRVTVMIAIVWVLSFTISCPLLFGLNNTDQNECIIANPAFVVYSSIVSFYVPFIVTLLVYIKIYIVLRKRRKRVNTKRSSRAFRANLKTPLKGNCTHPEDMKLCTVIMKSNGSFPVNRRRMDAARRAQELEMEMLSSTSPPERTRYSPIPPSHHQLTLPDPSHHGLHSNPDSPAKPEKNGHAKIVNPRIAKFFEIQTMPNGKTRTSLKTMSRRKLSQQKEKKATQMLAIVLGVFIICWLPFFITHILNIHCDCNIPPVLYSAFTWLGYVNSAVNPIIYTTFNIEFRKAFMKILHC

Take `CCCN(CCC)C1CCc2ccc3[nH]cc(Cl)c3c2C1` (stereo not drawn): the pED50 in the test filed under Rattus norvegicus [1] is recorded as 5.43; in the test listed under Rattus norvegicus [8] it was 5.47; in the test filed under Rattus norvegicus [10], 5.85; in the test listed under Rattus norvegicus [11], 5.86; in the test listed under Rattus norvegicus [12], 5.78. Besides, the results for the Ki (in [2]; on D(2) dopamine receptor) were 12.6 nM and 317 nM, respectively. The ED50 is 1.4 µmol/kg in the test filed under Rattus norvegicus [3]; 3.4 µmol/kg in the test filed under Rattus norvegicus [4]; 1.4 µmol/kg in the test filed under Rattus norvegicus [5]; 3.7 µmol/kg in the test filed under Rattus norvegicus [6]; 1.7 µmol/kg in the test listed under Rattus norvegicus [7]; “Weak activity” in the test with Rattus norvegicus [9].

For the compound `CCCN(CCC)C1CCc2ccc3c(c2C1)NCC3` (stereo not drawn), the ED50 result in the test on Rattus norvegicus [13], in the test with Rattus norvegicus [15], in the test with Rattus norvegicus [16] and in the test with Rattus norvegicus [17] was “inactive” in each case. In addition, the Ki is 410 nM in test [2] and 650 nM at D(2) dopamine receptor. Also, the ED50 result with Rattus norvegicus [14] and in the test with Rattus norvegicus [18] was “Weak activity” each time.

As to `CCCN(CCC)C1CCc2ccc3[nH]cc(CC(F)(F)F)c3c2C1` (stereo not drawn), the ED50 result with Rattus norvegicus [13], in the test on Rattus norvegicus [15], in the test with Rattus norvegicus [16], in the test on Rattus norvegicus [17] and in the test with Rattus norvegicus [20] was “inactive” each time. The Activity with Rattus norvegicus [19] came to 10 Counts 30min-1. Moreover, the Ki in test [2] was determined as 182 nM; on D(2) dopamine receptor, 796 nM. Besides, in the test with Rattus norvegicus [18], the ED50 entry is “Weak activity”.

As to `CCCN(CCC)C1CCc2ccc3c(c2C1)N(C=O)CC3` (stereo not drawn), the ED50 result with Rattus norvegicus [13], in the test with Rattus norvegicus [15], in the test on Rattus norvegicus [16] and in the test on Rattus norvegicus [17] was “inactive” each time. For the same compound, the inhibition constant (Ki) in [2] is 550 nM; on D(2) dopamine receptor, over 16000 nM. The ED50 entry with Rattus norvegicus [14] and in the test on Rattus norvegicus [18] was “Weak activity” in each case.

As to `CCCN(CCC)C1CCc2cccc(O)c2C1` (stereo not drawn) [8-OH-DPAT], the ED50 result in the test with Rattus norvegicus [21], in the test with Rattus norvegicus [23] and with Rattus norvegicus [24] was “inactive” each time. In the test with Rattus norvegicus [22], this compound showed a Counts/30 min of 66.

As for `CCCN(CCC)C1CCc2ccc3cc[nH]c3c2C1` (stereo not drawn), the ED50 entry in the test on Rattus norvegicus [13], in the test on Rattus norvegicus [16] and with Rattus norvegicus [17] was “inactive” in each case. For the same compound, the Activity with Rattus norvegicus [19] is reported as 119 Counts 30min-1. Further, the results for the Ki (in [2]; on D(2) dopamine receptor) were 220 nM and 145 nM, respectively. Further, the ED50 result in the test with Rattus norvegicus [25], in the test on Rattus norvegicus [26] and with Rattus norvegicus [27] was “Weak activity” in each case.

In turn, `CCCN(CCC)C1CCc2ccc3c(C=O)c[nH]c3c2C1` (stereo not drawn) came in with a Counts/30 min with Rattus norvegicus [22] of 7. The ED50 result with Rattus norvegicus [13], in the test on Rattus norvegicus [28], in the test with Rattus norvegicus [15], with Rattus norvegicus [16], in the test with Rattus norvegicus [17] and with Rattus norvegicus [20] was “inactive” in each case. For the same compound, the figures for the Ki (in test [2]; at D(2) dopamine receptor) were 6720 nM and over 16000 nM, respectively.

In the test with Rattus norvegicus [22], `CCCN(CCC)C1CCc2cc3c(C=O)c[nH]c3cc2C1` (stereo not drawn) came in with a Counts/30 min of 172. The pED50 was 4.78 in the test filed under Rattus norvegicus [1], 4.87 in the test filed under Rattus norvegicus [10], 4.88 in the test filed under Rattus norvegicus [11] and 4.74 in the test listed under Rattus norvegicus [12]. Further, the figures for the Ki (in test [2]; on D(2) dopamine receptor) were 4720 nM and 700 nM, respectively. The ED50 in the test listed under Rattus norvegicus [29] was 14 µmol/kg; in the test filed under Rattus norvegicus [30], 16.7 µmol/kg; in the test listed under Rattus norvegicus [31], 18 µmol/kg; in the test listed under Rattus norvegicus [32], 13 µmol/kg; in the test listed under Rattus norvegicus [33], 27.8 µmol/kg. The ED50 result in the test on Rattus norvegicus [16] was “inactive”.

Values taken from ChEMBL document CHEMBL1127349, “6,7,8,9-Tetrahydro-N,N-di-n-propyl-3H-benzindol-8-amines. Derivatives as potent and orally active serotonin 5-HT1A receptor agonists” (J Med Chem, 1994).
